Source: ChEMBL document CHEMBL4689842, “EUbOPEN Chemogenomics Library wave 1” (2021)

Test system: U2OS
Assay: Multiplex assay against U2OS
Assay type: toxicity, cell-based
Details: human
Method in brief: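 Live cells were stained at seeding with Hoechst33342, BioTracker Green Microtubule Cytoskeleton Dye, MitoTracker Red and Annexin V Alexa Fluor 680. Following compound addition, they were imaged on a CQ1 microscope at 37°C and 5% CO2 and gated by CellPathfinder machine learning into Hoechst high-intensity objects or normal cells, with normal cells split into healthy, pyknosed or fragmented nuclei and pyknosed cells into mitotic or apoptotic. Tubulin, mitochondrial-mass and membrane-permeability phenotypes are per cents of healthy-nucleus cells.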

[1] = 12 h, 1 µM, compound concentration 1 uM, replicate 1
[2] = 12 h, 1 µM, compound concentration 1 uM, replicate 2
[3] = 12 h, 10 µM, compound concentration 10 uM, replicate 1
[4] = 12 h, 10 µM, compound concentration 10 uM, replicate 2
[5] = 24 h, 1 µM, compound concentration 1 uM, replicate 1
[6] = 24 h, 1 µM, compound concentration 1 uM, replicate 2
[7] = 24 h, 10 µM, compound concentration 10 uM, replicate 1
[8] = 24 h, 10 µM, compound concentration 10 uM, replicate 2
[9] = 48 h, 1 µM, compound concentration 1 uM, replicate 1
[10] = 48 h, 1 µM, compound concentration 1 uM, replicate 2
[11] = 48 h, 10 µM, compound concentration 10 uM, replicate 1
[12] = 48 h, 10 µM, compound concentration 10 uM, replicate 2

COc1cc(-n2cnc3cc(-c4ccc(Cl)cc4)sc3c2=O)ccc1OCCN1CCCC1
Population Apoptotic (%) [1]: 45%
Population Fragmented Nuclei (%) [1]: 12%
Population Healthy Nuclei (%) [1]: 70%
Population Hoechst High Intensity Objects (%) [1]: 9%
Population Membrane Permeable-Phenotype (%) [1]: 9%
Population Mitochondria Different-Phenotype (%) [1]: 63%
Population Mitotic Cells (%) [1]: 54%
Population Normal (%) [1]: 90%
Population Pyknosed Nuclei (%) [1]: 16%
Population Tubulin-Different-Phenotype (%) [1]: 65%
Total Cell Count [1]: 157
Population Apoptotic (%) [2]: 71%
Population Fragmented Nuclei (%) [2]: 11%
Population Healthy Nuclei (%) [2]: 77%
Population Hoechst High Intensity Objects (%) [2]: 16%
Population Membrane Permeable-Phenotype (%) [2]: 10%
Population Mitochondria Different-Phenotype (%) [2]: 44%
Population Mitotic Cells (%) [2]: 28%
Population Normal (%) [2]: 84%
Population Pyknosed Nuclei (%) [2]: 11%
Population Tubulin-Different-Phenotype (%) [2]: 34%
Total Cell Count [2]: 78
Population Apoptotic (%) [3]: 72%
Population Fragmented Nuclei (%) [3]: 32%
Population Healthy Nuclei (%) [3]: 13%
Population Hoechst High Intensity Objects (%) [3]: 10%
Population Membrane Permeable-Phenotype (%) [3]: 61%
Population Mitochondria Different-Phenotype (%) [3]: 100%
Population Mitotic Cells (%) [3]: 27%
Population Normal (%) [3]: 90%
Population Pyknosed Nuclei (%) [3]: 54%
Population Tubulin-Different-Phenotype (%) [3]: 100%
Total Cell Count [3]: 144
Population Apoptotic (%) [4]: 26%
Population Fragmented Nuclei (%) [4]: 22%
Population Healthy Nuclei (%) [4]: 57%
Population Hoechst High Intensity Objects (%) [4]: 8%
Population Membrane Permeable-Phenotype (%) [4]: 34%
Population Mitochondria Different-Phenotype (%) [4]: 93%
Population Mitotic Cells (%) [4]: 73%
Population Normal (%) [4]: 91%
Population Pyknosed Nuclei (%) [4]: 19%
Population Tubulin-Different-Phenotype (%) [4]: 97%
Total Cell Count [4]: 75
Population Apoptotic (%) [5]: 56%
Population Fragmented Nuclei (%) [5]: 6%
Population Healthy Nuclei (%) [5]: 76%
Population Hoechst High Intensity Objects (%) [5]: 6%
Population Membrane Permeable-Phenotype (%) [5]: 8%
Population Mitochondria Different-Phenotype (%) [5]: 45%
Population Mitotic Cells (%) [5]: 43%
Population Normal (%) [5]: 93%
Population Pyknosed Nuclei (%) [5]: 16%
Population Tubulin-Different-Phenotype (%) [5]: 42%
Total Cell Count [5]: 175
Population Apoptotic (%) [6]: 62%
Population Fragmented Nuclei (%) [6]: 16%
Population Healthy Nuclei (%) [6]: 71%
Population Hoechst High Intensity Objects (%) [6]: 10%
Population Membrane Permeable-Phenotype (%) [6]: 6%
Population Mitochondria Different-Phenotype (%) [6]: 25%
Population Mitotic Cells (%) [6]: 37%
Population Normal (%) [6]: 89%
Population Pyknosed Nuclei (%) [6]: 12%
Population Tubulin-Different-Phenotype (%) [6]: 21%
Total Cell Count [6]: 83
Population Apoptotic (%) [7]: 95%
Population Fragmented Nuclei (%) [7]: 48%
Population Healthy Nuclei (%) [7]: 3%
Population Hoechst High Intensity Objects (%) [7]: 11%
Population Membrane Permeable-Phenotype (%) [7]: 100%
Population Mitochondria Different-Phenotype (%) [7]: 100%
Population Mitotic Cells (%) [7]: 4%
Population Normal (%) [7]: 88%
Population Pyknosed Nuclei (%) [7]: 47%
Population Tubulin-Different-Phenotype (%) [7]: 100%
Total Cell Count [7]: 147
Population Apoptotic (%) [8]: 47%
Population Fragmented Nuclei (%) [8]: 24%
Population Healthy Nuclei (%) [8]: 52%
Population Hoechst High Intensity Objects (%) [8]: 14%
Population Membrane Permeable-Phenotype (%) [8]: 42%
Population Mitochondria Different-Phenotype (%) [8]: 89%
Population Mitotic Cells (%) [8]: 52%
Population Normal (%) [8]: 85%
Population Pyknosed Nuclei (%) [8]: 23%
Population Tubulin-Different-Phenotype (%) [8]: 81%
Total Cell Count [8]: 74
Population Apoptotic (%) [9]: 59%
Population Fragmented Nuclei (%) [9]: 10%
Population Hoechst High Intensity Objects (%) [9]: 3%
Population Membrane Permeable-Phenotype (%) [9]: 7%
Population Mitochondria Different-Phenotype (%) [9]: 28%
Population Mitotic Cells (%) [9]: 40%
Population Normal (%) [9]: 96%
Population Pyknosed Nuclei (%) [9]: 14%
Population Tubulin-Different-Phenotype (%) [9]: 31%
Total Cell Count [9]: 187
Population Apoptotic (%) [10]: 63%
Population Fragmented Nuclei (%) [10]: 12%
Population Healthy Nuclei (%) [10]: 74%
Population Hoechst High Intensity Objects (%) [10]: 5%
Population Membrane Permeable-Phenotype (%) [10]: 21%
Population Mitochondria Different-Phenotype (%) [10]: 31%
Population Mitotic Cells (%) [10]: 36%
Population Normal (%) [10]: 94%
Population Pyknosed Nuclei (%) [10]: 13%
Population Tubulin-Different-Phenotype (%) [10]: 19%
Total Cell Count [10]: 79
Population Apoptotic (%) [11]: 97%
Population Fragmented Nuclei (%) [11]: 33%
Population Healthy Nuclei (%) [11]: 7%
Population Hoechst High Intensity Objects (%) [11]: 20%
Population Membrane Permeable-Phenotype (%) [11]: 88%
Population Mitochondria Different-Phenotype (%) [11]: 100%
Population Mitotic Cells (%) [11]: 2%
Population Normal (%) [11]: 79%
Population Pyknosed Nuclei (%) [11]: 59%
Population Tubulin-Different-Phenotype (%) [11]: 100%
Total Cell Count [11]: 189
Population Apoptotic (%) [12]: 53%
Population Fragmented Nuclei (%) [12]: 25%
Population Healthy Nuclei (%) [12]: 59%
Population Hoechst High Intensity Objects (%) [12]: 5%
Population Membrane Permeable-Phenotype (%) [12]: 56%
Population Mitochondria Different-Phenotype (%) [12]: 96%
Population Mitotic Cells (%) [12]: 46%
Population Normal (%) [12]: 94%
Population Pyknosed Nuclei (%) [12]: 15%
Population Tubulin-Different-Phenotype (%) [12]: 96%
Total Cell Count [12]: 87

Cl.N#Cc1ccc2[nH]cc(CCCCN3CCN(c4ccc5oc(C(N)=O)cc5c4)CC3)c2c1 [VILAZODONE HYDROCHLORIDE]
Population Apoptotic (%) [1]: 42%
Population Fragmented Nuclei (%) [1]: 17%
Population Healthy Nuclei (%) [1]: 65%
Population Hoechst High Intensity Objects (%) [1]: 9%
Population Membrane Permeable-Phenotype (%) [1]: 4%
Population Mitochondria Different-Phenotype (%) [1]: 28%
Population Mitotic Cells (%) [1]: 57%
Population Normal (%) [1]: 90%
Population Pyknosed Nuclei (%) [1]: 17%
Population Tubulin-Different-Phenotype (%) [1]: 29%
Total Cell Count [1]: 129
Population Apoptotic (%) [2]: 27%
Population Fragmented Nuclei (%) [2]: 14%
Population Healthy Nuclei (%) [2]: 70%
Population Hoechst High Intensity Objects (%) [2]: 2%
Population Membrane Permeable-Phenotype (%) [2]: 6%
Population Mitochondria Different-Phenotype (%) [2]: 30%
Population Mitotic Cells (%) [2]: 72%
Population Normal (%) [2]: 97%
Population Pyknosed Nuclei (%) [2]: 15%
Population Tubulin-Different-Phenotype (%) [2]: 18%
Total Cell Count [2]: 50
Population Apoptotic (%) [3]: 39%
Population Fragmented Nuclei (%) [3]: 29%
Population Healthy Nuclei (%) [3]: 12%
Population Hoechst High Intensity Objects (%) [3]: 18%
Population Membrane Permeable-Phenotype (%) [3]: 42%
Population Mitochondria Different-Phenotype (%) [3]: 89%
Population Mitotic Cells (%) [3]: 60%
Population Normal (%) [3]: 81%
Population Pyknosed Nuclei (%) [3]: 58%
Population Tubulin-Different-Phenotype (%) [3]: 100%
Total Cell Count [3]: 120
Population Apoptotic (%) [4]: 67%
Population Fragmented Nuclei (%) [4]: 20%
Population Healthy Nuclei (%) [4]: 14%
Population Hoechst High Intensity Objects (%) [4]: 10%
Population Membrane Permeable-Phenotype (%) [4]: 38%
Population Mitochondria Different-Phenotype (%) [4]: 46%
Population Mitotic Cells (%) [4]: 32%
Population Normal (%) [4]: 89%
Population Pyknosed Nuclei (%) [4]: 64%
Population Tubulin-Different-Phenotype (%) [4]: 92%
Total Cell Count [4]: 72
Population Apoptotic (%) [5]: 56%
Population Fragmented Nuclei (%) [5]: 16%
Population Healthy Nuclei (%) [5]: 71%
Population Hoechst High Intensity Objects (%) [5]: 7%
Population Membrane Permeable-Phenotype (%) [5]: 2%
Population Mitochondria Different-Phenotype (%) [5]: 26%
Population Mitotic Cells (%) [5]: 43%
Population Normal (%) [5]: 92%
Population Pyknosed Nuclei (%) [5]: 12%
Population Tubulin-Different-Phenotype (%) [5]: 21%
Total Cell Count [5]: 120
Population Apoptotic (%) [6]: 60%
Population Fragmented Nuclei (%) [6]: 15%
Population Healthy Nuclei (%) [6]: 78%
Population Hoechst High Intensity Objects (%) [6]: 1%
Population Membrane Permeable-Phenotype (%) [6]: 3%
Population Mitochondria Different-Phenotype (%) [6]: 19%
Population Mitotic Cells (%) [6]: 40%
Population Normal (%) [6]: 98%
Population Pyknosed Nuclei (%) [6]: 6%
Population Tubulin-Different-Phenotype (%) [6]: 18%
Total Cell Count [6]: 54
Population Apoptotic (%) [7]: 61%
Population Fragmented Nuclei (%) [7]: 26%
Population Membrane Permeable-Phenotype (%) [7]: 53%
Population Mitochondria Different-Phenotype (%) [7]: 86%
Population Mitotic Cells (%) [7]: 38%
Population Pyknosed Nuclei (%) [7]: 64%
Population Tubulin-Different-Phenotype (%) [7]: 93%
Total Cell Count [7]: 135
Population Apoptotic (%) [8]: 75%
Population Fragmented Nuclei (%) [8]: 31%
Population Healthy Nuclei (%) [8]: 9%
Population Hoechst High Intensity Objects (%) [8]: 18%
Population Membrane Permeable-Phenotype (%) [8]: 30%
Population Mitochondria Different-Phenotype (%) [8]: 90%
Population Mitotic Cells (%) [8]: 24%
Population Normal (%) [8]: 81%
Population Pyknosed Nuclei (%) [8]: 59%
Population Tubulin-Different-Phenotype (%) [8]: 90%
Total Cell Count [8]: 79
Population Apoptotic (%) [9]: 38%
Population Fragmented Nuclei (%) [9]: 10%
Population Healthy Nuclei (%) [9]: 76%
Population Hoechst High Intensity Objects (%) [9]: 6%
Population Membrane Permeable-Phenotype (%) [9]: 8%
Population Mitochondria Different-Phenotype (%) [9]: 10%
Population Mitotic Cells (%) [9]: 61%
Population Normal (%) [9]: 93%
Population Pyknosed Nuclei (%) [9]: 12%
Population Tubulin-Different-Phenotype (%) [9]: 16%
Total Cell Count [9]: 121
Population Apoptotic (%) [10]: 40%
Population Fragmented Nuclei (%) [10]: 12%
Population Healthy Nuclei (%) [10]: 82%
Population Hoechst High Intensity Objects (%) [10]: 2%
Population Membrane Permeable-Phenotype (%) [10]: 9%
Population Mitochondria Different-Phenotype (%) [10]: 9%
Population Mitotic Cells (%) [10]: 60%
Population Normal (%) [10]: 97%
Population Pyknosed Nuclei (%) [10]: 4%
Population Tubulin-Different-Phenotype (%) [10]: 11%
Total Cell Count [10]: 49
Population Apoptotic (%) [11]: 91%
Population Fragmented Nuclei (%) [11]: 35%
Population Healthy Nuclei (%) [11]: 7%
Population Hoechst High Intensity Objects (%) [11]: 21%
Population Membrane Permeable-Phenotype (%) [11]: 87%
Population Mitochondria Different-Phenotype (%) [11]: 100%
Population Mitotic Cells (%) [11]: 8%
Population Normal (%) [11]: 78%
Population Pyknosed Nuclei (%) [11]: 56%
Population Tubulin-Different-Phenotype (%) [11]: 100%
Total Cell Count [11]: 174
Population Apoptotic (%) [12]: 89%
Population Fragmented Nuclei (%) [12]: 25%
Population Healthy Nuclei (%) [12]: 5%
Population Hoechst High Intensity Objects (%) [12]: 25%
Population Membrane Permeable-Phenotype (%) [12]: 75%
Population Mitotic Cells (%) [12]: 10%
Population Normal (%) [12]: 74%
Population Pyknosed Nuclei (%) [12]: 68%
Total Cell Count [12]: 120
